Bioassay records (PubChem)
Ecoli WT expand: growth inhibitors of E. coli BW25113 wild type; OD600 absorbance; growth inhibition, % at 100 µM; 98,000 tested, 0.15% active; AID 710;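 active = growth inhibition above about 50% at one test dose, limit read from the data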;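 note: growth measured after 20 h incubation at 37 °C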
PostGolgi ctrl: yeast control strain growth, post-Golgi counter-screen; efflux-deficient yeast background strain, growth absorbance A615, 16 h; inhibition, % at 10 µM; 98,000 tested, 5% active
PTK2B oligo ant: Pyk2 (human) oligomerization antagonism. Q14289. Q293 cells, Pyk2 FERM NanoBiT luminescence; active compounds read low. z-score (the deposit names both 25 µM and 10 µM). 99,000 tested, 0.83% active;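 active = Z-score of -3 or lower, scaled per plate to the spread of control and sample wells; inactive = z-score above -3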;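 note: negative z-score means lost luminescence so less FERM oligomerization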
Target sequence (Q14289 whole entry, looked up): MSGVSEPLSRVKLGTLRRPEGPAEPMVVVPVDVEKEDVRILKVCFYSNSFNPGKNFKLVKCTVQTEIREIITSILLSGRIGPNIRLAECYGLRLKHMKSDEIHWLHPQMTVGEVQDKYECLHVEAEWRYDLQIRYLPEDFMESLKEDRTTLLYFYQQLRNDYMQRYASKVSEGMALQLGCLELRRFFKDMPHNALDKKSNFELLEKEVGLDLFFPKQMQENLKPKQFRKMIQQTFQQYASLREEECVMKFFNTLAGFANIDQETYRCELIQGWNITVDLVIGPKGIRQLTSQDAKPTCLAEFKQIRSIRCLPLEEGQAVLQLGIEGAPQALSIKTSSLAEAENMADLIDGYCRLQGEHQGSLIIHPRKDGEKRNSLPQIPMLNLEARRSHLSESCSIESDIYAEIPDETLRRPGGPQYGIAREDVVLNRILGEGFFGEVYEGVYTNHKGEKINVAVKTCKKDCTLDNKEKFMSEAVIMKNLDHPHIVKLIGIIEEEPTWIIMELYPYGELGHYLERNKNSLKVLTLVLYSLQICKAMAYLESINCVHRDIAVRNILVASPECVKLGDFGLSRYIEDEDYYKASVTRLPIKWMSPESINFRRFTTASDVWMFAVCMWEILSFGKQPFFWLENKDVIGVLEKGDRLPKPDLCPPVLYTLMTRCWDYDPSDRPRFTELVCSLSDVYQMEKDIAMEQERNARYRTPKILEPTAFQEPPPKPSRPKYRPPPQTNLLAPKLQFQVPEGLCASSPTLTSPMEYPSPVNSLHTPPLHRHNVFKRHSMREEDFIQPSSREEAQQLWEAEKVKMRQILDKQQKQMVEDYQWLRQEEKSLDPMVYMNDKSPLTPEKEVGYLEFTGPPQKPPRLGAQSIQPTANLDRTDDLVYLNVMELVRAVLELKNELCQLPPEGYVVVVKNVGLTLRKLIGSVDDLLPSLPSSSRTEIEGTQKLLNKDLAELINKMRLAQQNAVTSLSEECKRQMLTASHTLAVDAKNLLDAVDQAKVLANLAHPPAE
Candida biofilm: kills Candida albicans biofilms. C. albicans biofilm + clotrimazole, Alamar Blue. inhibition, % at 6 µM. 85,000 tested, 0.14% active;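 active = inhibition above 20%; inactive = inhibition below 20%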;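 note: preformed 24 hr biofilms exposed to compound for 48 hr; 0% = biofilm without compound and 100% = blank killed by clotrimazole plus chlorhexidine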
PostGolgi yeast: growth inhibition of a yeast mutant, post-Golgi transport screen; post-Golgi transport phenotypic cell assay; inhibition, % at 10 µM; 98,000 tested, 0.9% active;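 note: yeast cells grown in 1536-well plates; yeast grown about 18 h at 30C before absorbance read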
tolC growth inh: growth inhibitors of E. coli BW25113 tolC mutant. 65,000 tested, 2.2% active. OD615. AID 573. growth inhibition, % at 10 µM (by protocol);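 active = growth inhibition at or above a cutoff equal to the mean over every tested compound plus 3 SD, cut at about 60% in these data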;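 note: growth measured after 20 h incubation at 37 °C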
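Material: E. coli BW25113 ΔtolC::kan, tolC deletion mutant strain. Measure: percent growth inhibition. Schedule: 37 °C, 20 h exposure. Doses: single-point testing at 10 µM. Signal: A615 absorbance measurement. Buffer or medium: kanamycin-containing LB broth (50 µg/mL).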
Starred values were filed as active, the others as inactive. Sampled rows, rich in hits. Any-hit rate of the full collection: about 6.5%. Cut-off read from the data, not from the text of the source, unless noted: active = inhibition above about 30%; inactive = the rest.

COc1ccc(N2CCCn3c2nc2c3c(=O)n(Cc3ccc(F)cc3)c(=O)n2C)c(OC)c1 was read as PTK2B oligo ant -0.89, Candida biofilm -6 and tolC growth inh -14.
`COc1ccc(-c2cc(C3CC3)nc3sc(C#N)c(N)c23)cc1` gave Ecoli WT expand -5, PostGolgi ctrl 63*, PTK2B oligo ant -0.31 and PostGolgi yeast 6.
For COc1cc([N+](=O)[O-])ccc1NC(=O)CCCOc1cccc(C)c1C the results were Ecoli WT expand -6, PostGolgi ctrl 2, PTK2B oligo ant 0.39 and PostGolgi yeast -4.
For O=C(COc1ccc2c(c1)OCO2)NC12CC3CC(CC(C3)C1)C2 the results were Ecoli WT expand 11, PostGolgi ctrl 36*, PTK2B oligo ant -1.9, Candida biofilm 4, PostGolgi yeast -9 and tolC growth inh 25.
Screening COc1cc2c(cc1OC)CN(Cc1ccc(C)s1)CC2 returned Ecoli WT expand 8, PostGolgi ctrl 43*, PTK2B oligo ant 0.07, Candida biofilm 7 and PostGolgi yeast -1.
For Nc1nonc1-c1nc2ccccc2n1Cc1ccccc1 the results were Ecoli WT expand -1, PostGolgi ctrl 42*, PTK2B oligo ant -2.2, Candida biofilm 5, PostGolgi yeast -8 and tolC growth inh 7.
For COc1ccc(N(C(=O)c2ccco2)S(=O)(=O)c2cc(Cl)c(Cl)cc2Cl)cc1 the results were Ecoli WT expand -5, PostGolgi ctrl 31*, PTK2B oligo ant -1.1, Candida biofilm 4 and PostGolgi yeast -1.
`CCOc1ccc(CNC(=S)N/N=C\c2ccc([N+](=O)[O-])cc2)cc1` gave Ecoli WT expand -2, PostGolgi ctrl 40*, PTK2B oligo ant 0.14 and PostGolgi yeast 2.
`Cc1ccc(C)c(NC(=S)NCc2cccn2C)c1` gave Ecoli WT expand 4, PostGolgi ctrl 1, Candida biofilm 5 and PostGolgi yeast -2.
For Cc1nc(Nc2ccc3c(c2)OCCO3)c2oc3ccccc3c2n1 the results were Ecoli WT expand -10, PostGolgi ctrl 19, PTK2B oligo ant 0.24, Candida biofilm 8 and PostGolgi yeast -4.
`Cc1sc2ncn(C(C)C(=O)OC3CCCCC3)c(=O)c2c1C` (stereo not drawn) gave Ecoli WT expand 3, PostGolgi ctrl 24, PTK2B oligo ant -0.93 and PostGolgi yeast 1.
COc1ccc2nc(SCC(=O)N3CCCCCC3)c(C#N)cc2c1 was read as Ecoli WT expand -8, PostGolgi ctrl 32*, PTK2B oligo ant -1.8, Candida biofilm -1, PostGolgi yeast -13 and tolC growth inh 26.
Screening Cc1ccc(C(=O)CCC(=O)Nc2cccnc2)cc1C returned Ecoli WT expand 7, PostGolgi ctrl 17, PTK2B oligo ant 0.65, Candida biofilm 3, PostGolgi yeast 3 and tolC growth inh 17.
Screening O=C(c1ccc(COc2ccc3c(c2)CCC3)o1)N1CCN(c2ccccc2)CC1 returned PTK2B oligo ant 0.63 and tolC growth inh 67*.
Screening Cc1ccc(-c2nc(SCC(=O)N(C)C3CCS(=O)(=O)C3)[nH]c2-c2ccc(C)cc2)cc1 (stereo not drawn) returned Ecoli WT expand 1, PostGolgi ctrl 13, PTK2B oligo ant -0.02 and PostGolgi yeast -4.
`O=C(NCc1cccc(Cl)c1)c1cnn2c1NC(c1ccco1)CC2C(F)(F)F` (stereo not drawn) gave Ecoli WT expand -1, PostGolgi ctrl 16, PTK2B oligo ant -0.24, Candida biofilm 7 and PostGolgi yeast -3.
`Cc1cc(S(=O)(=O)N2CCN(c3c(C)cccc3C)CC2)ccc1F` gave Ecoli WT expand -23, PostGolgi ctrl 14, PTK2B oligo ant -0.5, Candida biofilm 1, PostGolgi yeast 6 and tolC growth inh 47.
`CCc1ccc(C(=O)N2CCC(c3nc4ccccc4s3)CC2)cc1` gave Ecoli WT expand -1, PostGolgi ctrl 37*, PTK2B oligo ant -1.3, Candida biofilm 4 and PostGolgi yeast -6.
For CCN(CC)CC(=O)N1N=C(c2cccs2)CC1c1ccco1 (stereo not drawn) the results were Ecoli WT expand 4, PostGolgi ctrl -3, PTK2B oligo ant 0.15 and PostGolgi yeast -2.
`OC(CNCc1ccco1)Cn1c2ccc(Br)cc2c2cc(Br)ccc21` (stereo not drawn) gave Ecoli WT expand -5, PostGolgi ctrl 99*, PTK2B oligo ant 1.1 and PostGolgi yeast 106*.
CC(C)CCNC(=O)NC(=O)Cn1cc(C(F)(F)F)ccc1=O was read as Ecoli WT expand 2, PostGolgi ctrl 6, Candida biofilm 5 and PostGolgi yeast -3.
